Active and inactive are the calls of the source. The rule behind the calls is not given here.
Legend:
[1] = biological target: T1, Protein phosphatase methylesterase 1 (Homo sapiens) (UniProt Q9Y570); assay: Inhibition of PME1 overexpressed in HEK293T cells assessed as increase in methylated PP2A level at 20 uM after 1 hr by Western blot analysis; format: cell-based; conditions: HEK-293T
T1 sequence (whole entry): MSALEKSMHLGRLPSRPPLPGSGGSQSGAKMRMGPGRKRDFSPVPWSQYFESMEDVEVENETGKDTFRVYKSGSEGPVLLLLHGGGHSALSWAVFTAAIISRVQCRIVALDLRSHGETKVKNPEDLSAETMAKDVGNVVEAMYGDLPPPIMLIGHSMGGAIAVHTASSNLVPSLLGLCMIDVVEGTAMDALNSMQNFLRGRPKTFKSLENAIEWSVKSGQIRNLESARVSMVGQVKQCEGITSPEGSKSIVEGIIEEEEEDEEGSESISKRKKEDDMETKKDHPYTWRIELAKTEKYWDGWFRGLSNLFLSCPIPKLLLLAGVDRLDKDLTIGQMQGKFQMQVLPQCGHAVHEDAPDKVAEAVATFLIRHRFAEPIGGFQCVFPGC
Outline: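 HEK 293T cells, either stably overexpressing PME-1 or untransfected, treated in medium for 1 h at 37 °C. Total cell extract (2 mg/mL) run on reducing SDS-PAGE (10%) and blotted with demethylated-specific (4b7), methylated-specific (2A10) and total PP2A antibodies, imaged by infrared fluorescence. Mean ± SEM, n = 3, compared against DMSO-treated cells.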

HEK-293T = assay: Effect on sulfonate ester-Rh labeled soluble proteome in HEK293T cells at 100 uM incubated for 1 hr before proteome labeling measured after 1 hr relative to control; format: cell-based; conditions: Homo sapiens
Outline: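 HEK 293T cells (DMEM, 10% FBS, 37 °C, 5% CO2) given compound in medium for 1 h at 37 °C, washed, scraped, sonicated in PBS pH 7.5. Soluble fraction diluted to 1 mg/mL protein in PBS, labeled with CA-rhodamine or SE-rhodamine (5 μM, 1 h, 25 °C), run on reducing SDS-PAGE (10%), and band intensities read by in-gel fluorescence against DMSO-treated samples.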

[2] = biological target: Testis-expressed protein 30 (Homo sapiens) (UniProt Q5JUR7); assay: Inhibition of C13orf27 binding to FP-biotin in [12C][14N]-lysine, arginine and [13C6][15N2]-lysine, arginine labeled HEK293T cells at 20 uM after 1 hr by isotopic activity-based protein profiling-MudPIT assay; format: cell-based; conditions: HEK-293T
Outline: (§1)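 SILAC HEK 293T: light cells (12C14N-Lys/Arg) treated with compound, heavy cells (13C6 15N2-Lys/Arg) with DMSO, 1 h at 37 °C. Proteomes were mixed 1:1 (0.5 mg each) and labeled with FP-biotin (5 μM, 1 h, 25 °C), then streptavidin-enriched, digested on bead with trypsin, and run by MudPIT. Light/heavy ratios were normalized to a DMSO/DMSO control. Only SHs with ≥2 quantifiable peptides were kept; mean ± SEM across peptides.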

[3] = biological target: Calcium-independent phospholipase A2-gamma (Homo sapiens) (UniProt Q9NP80); assay: Inhibition of PNPLA8 binding to FP-biotin in [12C][14N]-lysine, arginine and [13C6][15N2]-lysine, arginine labeled HEK293T cells at 20 uM after 1 hr by isotopic activity-based protein profiling-MudPIT assay; format: cell-based; conditions: HEK-293T; outline: as §1
[4] = biological target: Prolyl endopeptidase-like (Homo sapiens) (UniProt Q4J6C6); assay: Inhibition of PREPL binding to FP-biotin in [12C][14N]-lysine, arginine and [13C6][15N2]-lysine, arginine labeled HEK293T cells at 20 uM after 1 hr by isotopic activity-based protein profiling-MudPIT assay; format: cell-based; conditions: HEK-293T; outline: as §1
[5] = biological target: Patatin-like phospholipase domain-containing protein 6 (Homo sapiens) (UniProt Q8IY17); assay: Inhibition of PNPLA6 binding to FP-biotin in [12C][14N]-lysine, arginine and [13C6][15N2]-lysine, arginine labeled HEK293T cells at 20 uM after 1 hr by isotopic activity-based protein profiling-MudPIT assay; format: cell-based; conditions: HEK-293T; outline: as §1
Chain of Patatin-like phospholipase domain-containing protein 6 (Homo sapiens) (Q8IY17 whole entry, the tested form may be a part): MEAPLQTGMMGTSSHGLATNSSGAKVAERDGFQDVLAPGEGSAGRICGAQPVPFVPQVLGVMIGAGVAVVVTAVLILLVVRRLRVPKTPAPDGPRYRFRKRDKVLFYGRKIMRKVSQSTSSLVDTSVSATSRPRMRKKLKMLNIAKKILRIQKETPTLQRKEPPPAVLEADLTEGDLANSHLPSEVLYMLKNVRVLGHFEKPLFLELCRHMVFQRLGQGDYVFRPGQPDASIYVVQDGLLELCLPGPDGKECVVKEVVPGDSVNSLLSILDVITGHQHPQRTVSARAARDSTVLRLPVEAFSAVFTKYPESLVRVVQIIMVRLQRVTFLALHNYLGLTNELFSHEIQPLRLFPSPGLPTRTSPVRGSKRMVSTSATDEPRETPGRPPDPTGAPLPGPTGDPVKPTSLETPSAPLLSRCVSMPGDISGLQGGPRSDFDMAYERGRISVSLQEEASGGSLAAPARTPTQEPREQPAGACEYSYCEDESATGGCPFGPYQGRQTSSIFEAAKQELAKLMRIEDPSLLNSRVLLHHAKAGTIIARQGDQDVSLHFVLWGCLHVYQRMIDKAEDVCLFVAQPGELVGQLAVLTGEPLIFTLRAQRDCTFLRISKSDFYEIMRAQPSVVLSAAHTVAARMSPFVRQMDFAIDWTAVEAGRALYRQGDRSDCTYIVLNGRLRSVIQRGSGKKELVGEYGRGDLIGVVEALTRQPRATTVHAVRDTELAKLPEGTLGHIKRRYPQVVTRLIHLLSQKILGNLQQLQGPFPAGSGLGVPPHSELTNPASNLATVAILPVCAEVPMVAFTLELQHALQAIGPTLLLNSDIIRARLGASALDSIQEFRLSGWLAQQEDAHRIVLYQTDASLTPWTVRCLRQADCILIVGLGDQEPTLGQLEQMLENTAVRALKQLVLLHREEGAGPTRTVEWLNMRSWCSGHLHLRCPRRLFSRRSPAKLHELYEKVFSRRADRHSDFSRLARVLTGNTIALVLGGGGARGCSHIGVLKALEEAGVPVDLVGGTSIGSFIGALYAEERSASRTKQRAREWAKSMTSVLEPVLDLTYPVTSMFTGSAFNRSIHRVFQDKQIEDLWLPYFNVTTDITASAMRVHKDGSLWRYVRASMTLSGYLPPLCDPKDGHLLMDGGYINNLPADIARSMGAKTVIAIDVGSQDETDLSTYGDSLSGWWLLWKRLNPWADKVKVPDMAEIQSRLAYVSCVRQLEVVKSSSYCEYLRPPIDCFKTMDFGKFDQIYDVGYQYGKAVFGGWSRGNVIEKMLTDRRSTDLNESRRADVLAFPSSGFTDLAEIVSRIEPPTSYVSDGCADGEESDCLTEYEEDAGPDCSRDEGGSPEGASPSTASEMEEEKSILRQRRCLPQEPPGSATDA

[6] = biological target: Dipeptidyl peptidase 9 (Homo sapiens) (UniProt Q86TI2); assay: Inhibition of DPP9 binding to FP-biotin in[12C][14N]-lysine, arginine and [13C6][15N2]-lysine, arginine labeled HEK293T cells at 20 uM after 1 hr by isotopic activity-based protein profiling-MudPIT assay; format: cell-based; conditions: HEK-293T; outline: as §1
Chain of Dipeptidyl peptidase 9 (Homo sapiens) (Q86TI2 2-863 limits assumed): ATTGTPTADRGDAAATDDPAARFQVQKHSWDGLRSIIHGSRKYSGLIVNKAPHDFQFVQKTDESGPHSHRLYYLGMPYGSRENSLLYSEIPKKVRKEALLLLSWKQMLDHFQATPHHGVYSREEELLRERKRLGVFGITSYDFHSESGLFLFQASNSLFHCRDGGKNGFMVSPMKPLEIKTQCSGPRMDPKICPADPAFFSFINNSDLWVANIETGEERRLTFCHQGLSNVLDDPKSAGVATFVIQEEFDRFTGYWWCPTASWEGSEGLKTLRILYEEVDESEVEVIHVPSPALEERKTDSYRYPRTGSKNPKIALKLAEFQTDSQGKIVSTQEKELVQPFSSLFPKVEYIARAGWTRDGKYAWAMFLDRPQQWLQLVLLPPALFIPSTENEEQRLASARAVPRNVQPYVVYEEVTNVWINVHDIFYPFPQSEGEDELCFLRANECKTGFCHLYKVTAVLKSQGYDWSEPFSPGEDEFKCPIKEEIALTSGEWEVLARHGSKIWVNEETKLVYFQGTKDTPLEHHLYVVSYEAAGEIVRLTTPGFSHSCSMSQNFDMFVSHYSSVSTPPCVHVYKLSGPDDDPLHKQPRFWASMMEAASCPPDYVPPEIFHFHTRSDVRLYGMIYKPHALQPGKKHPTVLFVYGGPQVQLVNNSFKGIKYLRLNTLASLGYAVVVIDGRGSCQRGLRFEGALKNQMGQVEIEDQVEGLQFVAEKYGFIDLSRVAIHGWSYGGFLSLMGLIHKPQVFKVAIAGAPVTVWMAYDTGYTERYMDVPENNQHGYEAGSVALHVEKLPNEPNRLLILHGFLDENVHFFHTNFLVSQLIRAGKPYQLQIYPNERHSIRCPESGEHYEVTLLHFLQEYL

[7] = biological target: Phosphatidylserine lipase ABHD16A (Homo sapiens) (UniProt O95870); assay: Inhibition of BAT5 binding to FP-biotin in [12C][14N]-lysine, arginine and [13C6][15N2]-lysine, arginine labeled HEK293T cells at 20 uM after 1 hr by isotopic activity-based protein profiling-MudPIT assay; format: cell-based; conditions: HEK-293T; outline: as §1
Chain of Phosphatidylserine lipase ABHD16A (Homo sapiens) (O95870 whole entry): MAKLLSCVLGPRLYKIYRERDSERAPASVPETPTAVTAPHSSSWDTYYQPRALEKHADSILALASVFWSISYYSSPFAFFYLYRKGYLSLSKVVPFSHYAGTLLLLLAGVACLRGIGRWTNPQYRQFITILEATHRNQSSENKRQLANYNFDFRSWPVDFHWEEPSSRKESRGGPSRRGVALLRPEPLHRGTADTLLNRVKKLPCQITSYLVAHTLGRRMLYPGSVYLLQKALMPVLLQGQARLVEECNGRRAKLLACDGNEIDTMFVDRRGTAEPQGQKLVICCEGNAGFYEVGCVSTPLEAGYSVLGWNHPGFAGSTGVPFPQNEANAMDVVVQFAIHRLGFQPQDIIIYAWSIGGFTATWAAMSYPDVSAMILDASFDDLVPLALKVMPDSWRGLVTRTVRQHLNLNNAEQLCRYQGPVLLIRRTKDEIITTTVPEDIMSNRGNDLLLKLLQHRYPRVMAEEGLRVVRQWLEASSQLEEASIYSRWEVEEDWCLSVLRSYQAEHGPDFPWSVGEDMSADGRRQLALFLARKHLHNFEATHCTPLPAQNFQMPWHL

[8] = biological target: Retinoid-inducible serine carboxypeptidase (Homo sapiens) (UniProt Q9HB40); assay: Inhibition of SCPEP1 binding to FP-biotin in [12C][14N]-lysine, arginine and [13C6][15N2]-lysine, arginine labeled HEK293T cells at 20 uM after 1 hr by isotopic activity-based protein profiling-MudPIT assay; format: cell-based; conditions: HEK-293T; outline: as §1
Chain of Retinoid-inducible serine carboxypeptidase (Homo sapiens) (Q9HB40 whole entry): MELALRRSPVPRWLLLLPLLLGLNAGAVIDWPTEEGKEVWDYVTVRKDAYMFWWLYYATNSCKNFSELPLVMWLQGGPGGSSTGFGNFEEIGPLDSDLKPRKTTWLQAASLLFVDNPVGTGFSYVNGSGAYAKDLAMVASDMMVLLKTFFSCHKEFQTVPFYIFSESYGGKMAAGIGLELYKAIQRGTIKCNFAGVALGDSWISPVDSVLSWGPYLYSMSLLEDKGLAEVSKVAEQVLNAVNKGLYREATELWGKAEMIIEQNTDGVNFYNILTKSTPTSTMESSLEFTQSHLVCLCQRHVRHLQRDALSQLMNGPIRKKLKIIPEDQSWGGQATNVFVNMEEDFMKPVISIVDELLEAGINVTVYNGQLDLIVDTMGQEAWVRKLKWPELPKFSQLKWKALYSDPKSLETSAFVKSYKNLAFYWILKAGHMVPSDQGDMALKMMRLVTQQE

[9] = biological target: Neutral cholesterol ester hydrolase 1 (Homo sapiens) (UniProt Q6PIU2); assay: Inhibition of AADACL1 binding to FP-biotin in [12C][14N]-lysine, arginine and [13C6][15N2]-lysine, arginine labeled HEK293T cells at 20 uM after 1 hr by isotopic activity-based protein profiling-MudPIT assay; format: cell-based; conditions: HEK-293T; outline: as §1
Chain of Neutral cholesterol ester hydrolase 1 (Homo sapiens) (Q6PIU2 whole entry, the tested form may be a part): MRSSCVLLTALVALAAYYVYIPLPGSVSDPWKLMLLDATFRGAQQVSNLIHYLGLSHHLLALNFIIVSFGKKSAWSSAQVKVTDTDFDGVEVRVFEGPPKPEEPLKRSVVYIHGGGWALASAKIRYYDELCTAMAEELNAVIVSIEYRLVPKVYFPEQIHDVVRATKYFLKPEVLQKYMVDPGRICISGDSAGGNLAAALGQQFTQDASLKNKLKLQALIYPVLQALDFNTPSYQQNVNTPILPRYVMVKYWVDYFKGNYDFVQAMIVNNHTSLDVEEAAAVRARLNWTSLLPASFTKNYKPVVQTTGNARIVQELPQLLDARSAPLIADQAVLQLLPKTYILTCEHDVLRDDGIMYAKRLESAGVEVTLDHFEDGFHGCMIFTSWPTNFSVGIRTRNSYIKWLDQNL

[10] = biological target: Alpha/beta hydrolase domain-containing protein 17B (Homo sapiens) (UniProt Q5VST6); assay: Inhibition of FAM108B1 binding to FP-biotin in [12C][14N]-lysine, arginine and [13C6][15N2]-lysine, arginine labeled HEK293T cells at 20 uM after 1 hr by isotopic activity-based protein profiling-MudPIT assay; format: cell-based; conditions: HEK-293T; outline: as §1
Chain of Alpha/beta hydrolase domain-containing protein 17B (Homo sapiens) (Q5VST6 whole entry, the tested form may be a part): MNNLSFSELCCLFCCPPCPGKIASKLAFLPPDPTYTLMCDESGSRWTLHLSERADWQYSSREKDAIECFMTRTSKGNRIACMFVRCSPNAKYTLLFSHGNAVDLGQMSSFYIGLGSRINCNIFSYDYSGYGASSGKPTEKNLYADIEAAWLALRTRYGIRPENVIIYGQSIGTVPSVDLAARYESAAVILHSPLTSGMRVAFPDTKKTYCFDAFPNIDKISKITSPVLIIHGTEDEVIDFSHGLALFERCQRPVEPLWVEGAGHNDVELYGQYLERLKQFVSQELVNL

[11] = biological target: Prolyl endopeptidase (Homo sapiens) (UniProt P48147); assay: Inhibition of PREP binding to FP-biotin in [12C][14N]-lysine, arginine and [13C6][15N2]-lysine, arginine labeled HEK293T cells at 20 uM after 1 hr by isotopic activity-based protein profiling-MudPIT assay; format: cell-based; conditions: HEK-293T; outline: as §1
[12] = biological target: Lysosomal phospholipase A and acyltransferase (Homo sapiens) (UniProt Q8NCC3); assay: Inhibition of LYPLA3 binding to FP-biotin in [12C][14N]-lysine, arginine and [13C6][15N2]-lysine, arginine labeled HEK293T cells at 20 uM after 1 hr by isotopic activity-based protein profiling-MudPIT assay; format: cell-based; conditions: HEK-293T; outline: as §1
Chain of Lysosomal phospholipase A and acyltransferase (Homo sapiens) (Q8NCC3 whole entry): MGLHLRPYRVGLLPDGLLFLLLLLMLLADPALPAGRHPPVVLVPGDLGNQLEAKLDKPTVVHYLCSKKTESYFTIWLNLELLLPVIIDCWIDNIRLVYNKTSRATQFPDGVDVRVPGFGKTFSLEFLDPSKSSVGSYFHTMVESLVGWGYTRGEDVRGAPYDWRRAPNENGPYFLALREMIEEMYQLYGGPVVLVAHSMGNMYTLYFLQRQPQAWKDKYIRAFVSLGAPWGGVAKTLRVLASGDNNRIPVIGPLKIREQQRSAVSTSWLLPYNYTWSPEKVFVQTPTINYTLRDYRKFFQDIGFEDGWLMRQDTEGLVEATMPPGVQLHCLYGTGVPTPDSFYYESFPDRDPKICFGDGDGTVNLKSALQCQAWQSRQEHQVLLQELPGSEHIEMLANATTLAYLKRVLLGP

[13] = biological target: Diacylglycerol lipase-beta (Homo sapiens) (UniProt Q8NCG7); assay: Inhibition of DAGLB binding to FP-biotin in [12C][14N]-lysine, arginine and [13C6][15N2]-lysine, arginine labeled HEK293T cells at 20 uM after 1 hr by isotopic activity-based protein profiling-MudPIT assay; format: cell-based; conditions: HEK-293T; outline: as §1
Chain of Diacylglycerol lipase-beta (Homo sapiens) (Q8NCG7 whole entry): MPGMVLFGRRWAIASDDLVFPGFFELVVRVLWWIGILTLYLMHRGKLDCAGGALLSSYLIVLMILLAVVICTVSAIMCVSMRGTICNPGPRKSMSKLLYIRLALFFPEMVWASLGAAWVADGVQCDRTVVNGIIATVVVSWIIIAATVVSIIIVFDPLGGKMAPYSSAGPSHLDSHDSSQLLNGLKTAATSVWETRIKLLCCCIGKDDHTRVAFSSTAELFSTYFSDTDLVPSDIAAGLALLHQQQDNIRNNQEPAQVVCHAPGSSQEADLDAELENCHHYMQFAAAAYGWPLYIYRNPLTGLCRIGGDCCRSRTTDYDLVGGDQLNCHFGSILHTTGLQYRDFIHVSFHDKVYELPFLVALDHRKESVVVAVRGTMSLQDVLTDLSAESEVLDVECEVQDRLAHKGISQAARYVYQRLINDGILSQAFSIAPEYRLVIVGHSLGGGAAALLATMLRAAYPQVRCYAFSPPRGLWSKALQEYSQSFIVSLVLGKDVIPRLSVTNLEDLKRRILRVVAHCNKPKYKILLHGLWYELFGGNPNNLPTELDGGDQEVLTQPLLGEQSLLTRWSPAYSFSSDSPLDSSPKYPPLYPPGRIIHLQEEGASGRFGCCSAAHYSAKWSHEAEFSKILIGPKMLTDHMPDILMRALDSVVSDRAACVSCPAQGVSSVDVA

[14] = biological target: T1, Protein phosphatase methylesterase 1 (Homo sapiens); conditions: HEK-293T, 20 uM
[15] = biological target: T1, Protein phosphatase methylesterase 1 (Homo sapiens); conditions: HEK-293T, 50 uM

inhibition [1]: Active
inhibition [2]: inactive
inhibition [3]: inactive
inhibition [4]: inactive
inhibition [5]: inactive
inhibition [6]: inactive
inhibition [7]: inactive
inhibition [8]: inactive
inhibition [9]: inactive
inhibition [10]: inactive
inhibition [11]: inactive
inhibition [12]: inactive
inhibition [13]: inactive
inhibition [14]: Active
inhibition [15]: Active
Compound: N#C/C(=C\c1cccn1S(=O)(=O)c1cccc([N+](=O)[O-])c1)S(=O)(=O)c1ccc(F)cc1
Activity (HEK-293T): inactive
